Source: ChEMBL document CHEMBL4699393, “Meridianin D analogues possess antibiofilm activity against Mycobacterium smegmatis” (RSC Med Chem, 2020)
≈ marks a conversion by molar mass, not a printed value.

Tests used:
[1] = test system: Mycolicibacterium smegmatis; experiment: Antibiofilm activity against Mycobacterium smegmatis mc2 155 ATCC 700084 assessed as dispersion of preformed biofilms measured after 24 hrs by crystal violet reporter assay; format: functional, organism-based; details: MC2 155 ATCC 700084, 24 h
Procedure, shortened: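 Cultures (48 h) diluted to 0.01 in M9 minimal salts with glucose, MgSO4 and CaCl2 in PVC plates. Biofilm grown stationary at 37 °C for 48 h, washed, then fresh medium with compound added for 24 h at 37 °C. Stained with 0.1% crystal violet 30 min, solubilised in 95% ethanol, OD540 read. Media blanks subtracted. Dispersion calculated against untreated biofilm wells. At least three repeats.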

[2] = test system: Mycolicibacterium smegmatis; experiment: Antibiofilm activity against Mycobacterium smegmatis mc2 155 ATCC 700084 assessed as inhibition of biofilm formation measured after 24 hrs by crystal violet reporter assay; format: functional, organism-based; details: MC2 155 ATCC 700084, 24 h
[3] = test system: Mycolicibacterium smegmatis; experiment: Antibacterial activity against Mycobacterium smegmatis mc2 155 ATCC 700084 assessed as inhibition of bacterial growth incubated for 48 hrs by alamarblue dye based broth microdilution method; format: functional
Procedure, shortened: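 Inoculum from 48 h cultures set to 5 x 10^5 CFU/mL in 7H9 + ADC. Compound in DMSO two-fold serially diluted from 200 µM top concentration. Stationary 37 °C for 48 h, then alamarBlue for 8 h at 37 °C. MIC is the lowest concentration with no viable bacteria (blue, not pink). Duplicate wells, at least two independent repeats.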

[4] = test system: Mycolicibacterium smegmatis; experiment: Potentiation of Ampicillin-induced antibacterial activity against Mycobacterium smegmatis mc2 155 ATCC 700084 assessed as Ampicillin MIC at 60 uM incubated for 48 hrs by alamarblue dye based broth microdilution method (reference value: 128 ug/ml); format: functional
Procedure, shortened: (§1)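 Inoculum from 48 h cultures set to 5 x 10^5 CFU/mL in 7H9 + ADC and pre-dosed with compound from DMSO stock at fixed concentration. β-lactam two-fold serially diluted from top concentration, with an antibiotic-only control series. Stationary 37 °C for 48 h, then alamarBlue for 8 h. MIC is the lowest blue (non-viable) well. Fold reduction is relative to the antibiotic-only MIC. Duplicates, at least two repeats.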

[5] = test system: Mycolicibacterium smegmatis; experiment: Potentiation of Ceftazidime-induced antibacterial activity against Mycobacterium smegmatis mc2 155 ATCC 700084 assessed as Ceftazidime MIC at 60 uM incubated for 48 hrs by alamarblue dye based broth microdilution method (reference value: 512 ug/ml); format: functional; procedure, shortened: as §1
[6] = test system: Mycolicibacterium smegmatis; experiment: Potentiation of Ceftazidime-induced antibacterial activity against Mycobacterium smegmatis mc2 155 ATCC 700084 assessed as fold reduction in Ceftazidime MIC at 60 uM incubated for 48 hrs by alamarblue dye based broth microdilution method; format: functional; procedure, shortened: as §1
[7] = test system: Mycolicibacterium smegmatis; experiment: Potentiation of Cefoxitin-induced antibacterial activity against Mycobacterium smegmatis mc2 155 ATCC 700084 assessed as Cefoxitin MIC at 60 uM incubated for 48 hrs by alamarblue dye based broth microdilution method (reference value: 16 ug/ml); format: functional; procedure, shortened: as §1
[8] = test system: Mycolicibacterium smegmatis; experiment: Potentiation of oxacillin-induced antibacterial activity against Mycobacterium smegmatis mc2 155 ATCC 700084 assessed as fold reduction in oxacillin MIC at 60 uM incubated for 48 hrs by alamarblue dye based broth microdilution method; format: functional; procedure, shortened: as §1
[9] = test system: Mycolicibacterium smegmatis; experiment: Potentiation of Cefotaxime-induced antibacterial activity against Mycobacterium smegmatis mc2 155 ATCC 700084 assessed as fold reduction in Cefotaxime MIC at 60 uM incubated for 48 hrs by alamarblue dye based broth microdilution method; format: functional; procedure, shortened: as §1
[10] = test system: Mycolicibacterium smegmatis; experiment: Potentiation of Cefoxitin-induced antibacterial activity against Mycobacterium smegmatis mc2 155 ATCC 700084 assessed as fold reduction in Cefoxitin MIC at 60 uM incubated for 48 hrs by alamarblue dye based broth microdilution method; format: functional; procedure, shortened: as §1
[11] = test system: Mycolicibacterium smegmatis; experiment: Potentiation of Oxacillin-induced antibacterial activity against Mycobacterium smegmatis mc2 155 ATCC 700084 assessed as Oxacillin MIC at 60 uM incubated for 48 hrs by alamarblue dye based broth microdilution method (Rvb =512 ug/ml); format: functional; procedure, shortened: as §1
[12] = test system: Mycolicibacterium smegmatis; experiment: Potentiation of Cefotaxime-induced antibacterial activity against Mycobacterium smegmatis mc2 155 ATCC 700084 assessed as Cefotaxime MIC at 60 uM incubated for 48 hrs by alamarblue dye based broth microdilution method (reference value: 128 ug/ml); format: functional; procedure, shortened: as §1
[13] = test system: Mycolicibacterium smegmatis; experiment: Potentiation of Ampicillin-induced antibacterial activity against Mycobacterium smegmatis mc2 155 ATCC 700084 assessed as fold reduction in Ampicillin MIC at 60 uM incubated for 48 hrs by alamarblue dye based broth microdilution method; format: functional; procedure, shortened: as §1
[14] = Hemolytic activity in sheep RBC assessed as hemolysis at 500 uM measured after 1 hr by UV spectrometer analysis; format: ADME, cell-based, Ovis aries, Erythrocyte; details: sheep red blood cells (erythrocytes), read-out: Activity
Procedure, shortened: (§2)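 Mechanically defibrinated sheep blood was centrifuged, and the cells were washed and resuspended in PBS three times, then diluted 10-fold. Compound was added from DMSO stock. Controls were 1% Triton X (100% lysis) and PBS (zero lysis). Samples were incubated 1 h at 37 °C with shaking at 200 rpm, then centrifuged. Supernatant was diluted 40-fold in distilled water and read at A540. Run in duplicate, repeated at least twice.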

[15] = Hemolytic activity in sheep RBC assessed as hemolysis at 200 uM measured after 1 hr by UV spectrometer analysis; format: ADME, cell-based, Ovis aries, Erythrocyte; details: sheep red blood cells (erythrocytes), read-out: Activity; procedure, shortened: as §2

Question: Which EC50 [1] does the source give for CCCn1cc(-c2ccnc(N)n2)c2ccc(Br)cc21 here?
Answer: > 50 µM

Question: And the IC50 [2]?
Answer: 34.5 µM

Question: For Cc1ccc2[nH]cc(-c3ccnc(N)n3)c2c1, which EC50 [1] is on record?
Answer: > 50 µM

Question: And the IC50 [2]?
Answer: 15.7 µM

Question: Which EC50 [1] does the source give for Cn1cc(-c2ccnc(N)n2)c2ccc(Br)cc21 here?
Answer: > 50 µM

Question: What about the IC50 [2] of the same compound?
Answer: 26.7 µM

Question: Which EC50 [1] does the source give for CC(C)Cn1cc(-c2ccnc(N)n2)c2cc(Br)ccc21 here?
Answer: > 50 µM

Question: What about the IC50 [2] of the same compound?
Answer: 14.9 µM

Question: What does the source list for Nc1nc(-c2c[nH]c3ccc(Br)cc23)c[nH]1?
Answer: EC50 [1]: > 50 µM; MIC [3]: 100 µM (≈ 27.7 µg/mL); IC50 [2]: 9.5 µM

Question: What does the source list for CN(C)c1nccc(-c2c[nH]c3ccc(Br)cc23)n1?
Answer: MIC [4]: 64 µg/mL; MIC [5]: 512 µg/mL; fold change (FC) [6]: 0; MIC [7]: 16 µg/mL; fold change (FC) [8]: 0; EC50 [1]: 35.7 µM; MIC [3]: ≥ 200 µM; fold change (FC) [9]: 0; fold change (FC) [10]: 0; IC50 [2]: 14.3 µM; MIC [11]: 512 µg/mL; MIC [12]: 128 µg/mL; fold change (FC) [13]: 2

Question: With Nc1nccc(-c2c[nH]c3cc(I)ccc23)n1 as the compound, how does the MIC [4] read?
Answer: 128 µg/mL

Question: What about the MIC [5] of the same compound?
Answer: 512 µg/mL

Question: What about the “fold change (FC)” value [6] of the same compound?
Answer: 0

Question: What about the MIC [7] of the same compound?
Answer: 16 µg/mL

Question: And the “fold change (FC)” value [8]?
Answer: 0

Question: What about the EC50 [1] of the same compound?
Answer: 29.4 µM

Question: And the MIC [3]?
Answer: ≥ 200 µM

Question: What about the “fold change (FC)” value [9] of the same compound?
Answer: 0

Question: And the “fold change (FC)” value [10]?
Answer: 0

Question: What about the IC50 [2] of the same compound?
Answer: 13.2 µM

Question: And the MIC [11]?
Answer: 512 µg/mL

Question: And the MIC [12]?
Answer: 128 µg/mL

Question: And the “fold change (FC)” value [13]?
Answer: 0

Question: For Brc1ccc2[nH]cc(-c3ccnc(NCc4ccccc4)n3)c2c1, which MIC [4] is on record?
Answer: 64 µg/mL

Question: What about the MIC [5] of the same compound?
Answer: 512 µg/mL

Question: And the “fold change (FC)” value [6]?
Answer: 0

Question: And the MIC [7]?
Answer: 16 µg/mL

Question: And the “fold change (FC)” value [8]?
Answer: 2

Question: What about the hemolysis at 1 h, 500 µM [14] of the same compound?
Answer: 32%

Question: And the EC50 [1]?
Answer: 28.3 µM

Question: And the MIC [3]?
Answer: ≥ 200 µM

Question: What about the hemolysis at 1 h, 200 µM [15] of the same compound?
Answer: 9%

Question: And the “fold change (FC)” value [9]?
Answer: 2

Question: And the “fold change (FC)” value [10]?
Answer: 0

Question: And the IC50 [2]?
Answer: 6.9 µM

Question: What about the MIC [11] of the same compound?
Answer: 256 µg/mL

Question: And the MIC [12]?
Answer: 64 µg/mL

Question: And the “fold change (FC)” value [13]?
Answer: 2

Question: For CCCCn1cc(-c2ccnc(N)n2)c2ccc(Br)cc21, which hemolysis at 1 h, 500 µM [14] is on record?
Answer: 73%

Question: And the EC50 [1]?
Answer: > 50 µM

Question: What about the hemolysis at 1 h, 200 µM [15] of the same compound?
Answer: 56%

Question: What about the IC50 [2] of the same compound?
Answer: > 50 µM

Question: For CCCCCn1cc(-c2ccnc(N)n2)c2cc(Br)ccc21, which EC50 [1] is on record?
Answer: > 50 µM

Question: And the IC50 [2]?
Answer: > 50 µM

Question: Which EC50 [1] does the source give for Nc1nccc(-c2cn(Cc3ccccc3)c3cc(Br)ccc23)n1 here?
Answer: > 50 µM

Question: And the IC50 [2]?
Answer: 27.3 µM

Question: Which EC50 [1] does the source give for Nc1ncc(-c2c[nH]c3ccc(Cl)cc23)[nH]1 here?
Answer: > 50 µM

Question: And the IC50 [2]?
Answer: 16 µM

Question: With Nc1ncc(-c2c[nH]c3cc(Cl)ccc23)[nH]1 as the compound, how does the EC50 [1] read?
Answer: 33.7 µM

Question: And the IC50 [2]?
Answer: 10.3 µM

Question: For Nc1ncc(-c2c[nH]c3ccc(F)cc23)[nH]1, which EC50 [1] is on record?
Answer: > 50 µM

Question: What about the IC50 [2] of the same compound?
Answer: 40.2 µM

Question: What does the source list for Nc1nccc(-c2c[nH]c3ccccc23)n1?
Answer: EC50 [1]: > 50 µM; IC50 [2]: 29.5 µM

Question: What does the source list for Nc1nccc(-c2c[nH]c3ccc(Br)cc23)n1 [MERIDIANIN C]?
Answer: EC50 [1]: > 50 µM; IC50 [2]: 22.7 µM

Question: Which results are given for Nc1nccc(-c2c[nH]c3cc(Br)ccc23)n1 [MERIDIANIN D]?
Answer: fold change (FC) [6]: 0; fold change (FC) [8]: 0; hemolysis at 1 h, 500 µM [14]: 13%; EC50 [1]: 51 µM; MIC [3]: 200 µM (≈ 57.8 µg/mL); hemolysis at 1 h, 200 µM [15]: 8%; fold change (FC) [9]: 0; fold change (FC) [10]: 0; IC50 [2]: 21.5 µM; fold change (FC) [13]: 0
